From paper PMC12166256 (Clinical Pharmacology and Therapeutics, 2025)
Marks after values point to notes of the source that are not given here.

How the values were obtained:
TNF = details: read-out: 50% inhibitory concentration [IC50], TNF inhibition; in vitro; cited from earlier work
[1] = system: collagen-induced arthritis mouse model; details: cited from earlier work
[2] = MAD study: plasma and urine pharmacokinetics; assay type: in vivo, human; details: for CLR (renal clearance), mean ± SD / CLR, geometric mean: MAD steady state
Summary of the method: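 Healthy males got oral doses for 14 days: 100 mg once daily fasted, or 100, 200 or 300 mg twice daily fed. Plasma was drawn pre-dose and […] on Day 1, pre-dose and at 3 h on Days 4, 7 and 12, and up to 120 h after the final Day 14 morning dose. Urine was collected over 24 h at steady state. LC–MS/MS, LLOQ 2 ng/mL; non-compartmental analysis.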

[3] = MAD 24-hour urine Day 13, 100 mg BID fed
[4] = MAD 24-hour urine Day 13, 100 mg QD fasted
[5] = MAD 24-hour urine Day 13, 200 mg BID fed
[6] = MAD 24-hour urine Day 13, 300 mg BID fed
[7] = MAD Day 1 first dose, 100 mg BID fed
[8] = MAD Day 1 first dose, 100 mg QD fasted
[9] = MAD Day 1 first dose, 100 mg QD fasted, calculated by extrapolation
[10] = MAD Day 1 first dose, 200 mg BID fed
[11] = MAD Day 1 first dose, 300 mg BID fed
[12] = MAD Day 14, 100 mg BID fed, n = 6

## CN1C(=O)c2cccc(OC(F)F)c2[C@H]2C[C@@H]1c1nc3ccc(-c4cnc(C5(N)CCC5)nc4)cc3n12 [Balinatunfib]
TNF
  IC50: 35 nM
[1]; collagen-induced arthritis mouse model
  average free efficacious exposure in mice: 24 nM
[1]; in vivo
  efficacy in collagen-induced arthritis mouse model: antibody‐like efficacy
[2]; BID dosing, fed
  time to steady state (90% CI): 5.45 (5.36–5.92) days
[2]; [3]
  Fe0-24 (fraction of dose excreted unchanged in urine), mean ± SD: 9.41 ± 4.66%
  Fe0-24, geometric mean: (8.18) [50] %
[2]; [4]
  Fe0-24 (fraction of dose excreted unchanged in urine), mean ± SD: 9.07 ± 1.85%
  Fe0-24, geometric mean: (8.91) [20] %
[2]; [5]
  Fe0-24 (fraction of dose excreted unchanged in urine), mean ± SD: 11.9 ± 3.54%
  Fe0-24, geometric mean: (11.4) [30] %
[2]; [6]
  Fe0-24 (fraction of dose excreted unchanged in urine), mean ± SD: 15.6 ± 4.40%
  Fe0-24, geometric mean: (15.0) [28] %
[2]; [7]
  AUC0-12, geometric mean: (324) [53] ng·h/mL
  AUC0-12, mean ± SD: 364 ± 194 ng·h/mL
  C av, geometric mean: (27.0) [53] ng/mL
  C av, mean ± SD: 30.4 ± 16.2 ng/mL
  C max, geometric mean: (38.1) [50] ng/mL
  C max, mean ± SD: 42.6 ± 21.2 ng/mL
  t max, median (min, max): 6.00 (2.00, 8.00) h
[2]; [8]
  AUC0-12, geometric mean: (527) [35] ng·h/mL
  AUC0-12, mean ± SD: 559 ± 194 ng·h/mL
  C av, geometric mean: (28.1) [32] ng/mL
  C av, mean ± SD: 29.5 ± 9.33 ng/mL
  C max, geometric mean: (83.1) [38] ng/mL
  C max, mean ± SD: 88.6 ± 34.0 ng/mL
  t max, median (min, max): 3.00 (3.00, 3.00) h
[2]; [9]
  AUC0-24, geometric mean: 674 ng·h/mL
  AUC0-24, mean ± SD: 708 ± 224 ng·h/mL
[2]; [10]
  AUC0-12, geometric mean: (1,080) [31] ng·h/mL
  AUC0-12, mean ± SD: 1,130 ± 354 ng·h/mL
  C av, geometric mean: (90.3) [31] ng/mL
  C av, mean ± SD: 94.5 ± 29.5 ng/mL
  C max, geometric mean: (132) [32] ng/mL
  C max, mean ± SD: 139 ± 43.9 ng/mL
  t max, median (min, max): 5.00 (2.00, 6.00) h
[2]; [11]
  AUC0-12, geometric mean: (2,180) [32] ng·h/mL
  AUC0-12, mean ± SD: 2,280 ± 725 ng·h/mL
  C av, geometric mean: (182) [32] ng/mL
  C av, mean ± SD: 190 ± 60.4 ng/mL
  C max, geometric mean: (268) [31] ng/mL
  C max, mean ± SD: 278 ± 85.4 ng/mL
  t max, median (min, max): 4.00 (3.00, 6.00) h
[2]; MAD Day 14, 100 mg BID fed
  AUC0-tau, geometric mean: (1,690) [48] ng·h/mL
  AUC0-tau, mean ± SD: 1,860 ± 892 ng·h/mL
  C av, geometric mean: (141) [48] ng/mL
  C av, mean ± SD: 155 ± 74.4 ng/mL
  C max, geometric mean: (173) [46] ng/mL
  C max, mean ± SD: 189 ± 86.3 ng/mL
  C trough, geometric mean: (122) [52] ng/mL
  C trough, mean ± SD: 136 ± 70.8 ng/mL
  CLss/F, geometric mean: (59.1) [44] L/h
  CLss/F, mean ± SD: 64.6 ± 28.2 L/h
  FLrel (relative fluctuation), geometric mean: (46.1) [20] %
  R ac (accumulation ratio), mean ± SD: 5.46 ± 0.951
  R ac Cmax (accumulation ratio based on C max), mean ± SD: 4.77 ± 0.730
  R ac, geometric mean: (5.38) [17]
  V z/F, geometric mean: (2,250) [51] L
  t max, median (min, max): 3.00 (1.00, 4.00) h
[2]; [12]
  t 1/2z, geometric mean: (23.6) [13] h
  t 1/2z, mean ± SD: 23.8 ± 3.18 ^g h
[2]; MAD Day 14, 100 mg QD fasted
  AUC0-tau, geometric mean: (1,680) [27] ng·h/mL
  AUC0-tau, mean ± SD: 1,750 ± 471 ng·h/mL
  C av, geometric mean: (70.0) [27] ng/mL
  C av, mean ± SD: 72.9 ± 19.6 ng/mL
  C max, geometric mean: (153) [31] ng/mL
  C max, mean ± SD: 161 ± 49.2 ng/mL
  C trough, geometric mean: (35.2) [31] ng/mL
  C trough, mean ± SD: 37.2 ± 11.5 ng/mL
  CLss/F, geometric mean: (59.5) [37] L/h
  CLss/F, mean ± SD: 62.5 ± 23.4 L/h
  FLrel (relative fluctuation), geometric mean: (168) [20] %
  R ac (accumulation ratio), mean ± SD: 2.52 ± 0.431
  R ac Cmax (accumulation ratio based on C max), mean ± SD: 1.87 ± 0.400
  R ac, geometric mean: (2.50) [17]
  V z/F, geometric mean: (2,530) [38] L
  V z/F, mean ± SD: 2,700 ± 1,020 L
  t 1/2z, geometric mean: (29.5) [28] h
  t 1/2z, mean ± SD: 30.3 ± 8.43 h
  t max, median (min, max): 3.00 (2.00, 4.00) h
[2]; MAD Day 14, 200 mg BID fed
  AUC0-tau, geometric mean: (4,990) [37] ng·h/mL
  AUC0-tau, mean ± SD: 5,370 ± 2,010 ng·h/mL
  C av, geometric mean: (416) [37] ng/mL
  C av, mean ± SD: 448 ± 167 ng/mL
  C max, geometric mean: (511) [35] ng/mL
  C max, mean ± SD: 547 ± 193 ng/mL
  C trough, geometric mean: (349) [43] ng/mL
  C trough, mean ± SD: 383 ± 163 ng/mL
  CLss/F, geometric mean: (40.1) [47] L/h
  CLss/F, mean ± SD: 43.7 ± 20.6 L/h
  FLrel (relative fluctuation), geometric mean: (44.7) [27] %
  R ac (accumulation ratio), mean ± SD: 4.65 ± 0.654
  R ac Cmax (accumulation ratio based on C max), mean ± SD: 3.91 ± 0.612
  R ac, geometric mean: (4.60) [14]
  V z/F, geometric mean: (1,380) [62] L
  V z/F, mean ± SD: 1,590 ± 983 L
  t 1/2z, geometric mean: (23.9) [14] h
  t 1/2z, mean ± SD: 24.1 ± 3.28 h
  t max, median (min, max): 3.00 (2.00, 8.00) h
[2]; MAD Day 14, 300 mg BID fed
  AUC0-tau, geometric mean: (9,290) [27] ng·h/mL
  AUC0-tau, mean ± SD: 9,670 ± 2,650 ng·h/mL
  C av, geometric mean: (774) [27] ng/mL
  C av, mean ± SD: 806 ± 221 ng/mL
  C max, geometric mean: (947) [27] ng/mL
  C max, mean ± SD: 982 ± 261 ng/mL
  C trough, geometric mean: (639) [32] ng/mL
  C trough, mean ± SD: 676 ± 215 ng/mL
  CLss/F, geometric mean: (32.3) [37] L/h
  CLss/F, mean ± SD: 33.9 ± 12.7 L/h
  FLrel (relative fluctuation), geometric mean: (46.1) [29] %
  R ac (accumulation ratio), mean ± SD: 4.40 ± 1.22
  R ac Cmax (accumulation ratio based on C max), mean ± SD: 3.62 ± 0.861
  R ac, geometric mean: (4.25) [28]
  V z/F, geometric mean: (991) [29] L
  V z/F, mean ± SD: 1,030 ± 299 L
  t 1/2z, geometric mean: (21.3) [23] h
  t 1/2z, mean ± SD: 21.7 ± 4.92 h
  t max, median (min, max): 3.00 (2.00, 6.00) h
[2]; 100 mg BID fed
  CLR (renal clearance), mean ± SD: 5.16 ± 2.10 L/h
  CLR, geometric mean: (4.83) [41] L/h
[2]; 100 mg QD fasted
  CLR (renal clearance), mean ± SD: 5.53 ± 1.67 L/h
  CLR, geometric mean: (5.30) [30] L/h
[2]; 200 mg BID fed
  CLR (renal clearance), mean ± SD: 4.62 ± 0.862 L/h
  CLR, geometric mean: (4.55) [19] L/h
[2]; 300 mg BID fed
  CLR (renal clearance), mean ± SD: 4.92 ± 0.929 L/h
  CLR, geometric mean: (4.85) [19] L/h
[2]; after QD dosing
  accumulation: 2.52 fold
[2]; healthy participants
  apparent volume of distribution: > 1,000 L
